For data set [1], the species on record is Canis familiaris. The experiment in a line: Percent change from control in the functional refractory period (FRP) at 10 uM conc. on Canine ventricular muscle fibre. Further details: species or system Canis lupus familiaris, Muscle tissue. The procedure, abridged:
(§1)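 Canine right ventricular papillary muscle strips were superfused at 36 ± 0.5 °C with saline gassed with 95% O2/5% CO2. Diastolic threshold was found with 2-ms stimuli at 4000 ms cycle length, then pacing at 4× threshold for 60 min equilibration. FRP was measured at 1000 ms cycle length by S1-S2 premature stimulus after every tenth S1. Conduction time came from a bipolar electrogram. Various compound concentrations were tested, one compound per strip, with vehicle controls. Percent change from control was taken at 10 µM, or the maximum change with its concentration; for N ≥ 3, mean with range.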

The species named for data set [2] is Cavia porcellus. Put plainly: Concentration of compound which gives a 20% decrease in contractile force was tested on papillary muscle of guinea pig, activity was expressed as EC-20; N.R. is not reached. It is filed as functional. Conditions: Muscle tissue. The procedure, abridged: (§2)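 Contractile force measured in an isolated cardiac muscle preparation. Value is the concentration giving a 20% decrease in force of contraction. NR marks that this decrease was not reached. Values come from individual experiments; for N ≥ 3, the mean is given with the range.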

Data set [3] is filed under the species Canis familiaris. The experiment in a line: Maximum percent change in conduction time (CT) at 100 uM concentration tested on Canine ventricular muscle fibre. The data set is classed as functional, Canis lupus familiaris, Muscle tissue. The procedure, abridged:
as §1

The species entered for data set [4] is Canis familiaris. The experiment in a line: Percent change in repolarization at 10 Purkinje fibers.; value ranges from 1-4. It is filed as functional, Canis lupus familiaris, Purkinje fiber. The procedure, abridged: (§3)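 Canine Purkinje fibers were held in oxygenated (95% O2–5% CO2) physiological saline, pH 7.35–7.40, at 36 ± 0.5 °C and paced at 1.0 Hz with 2-ms pulses at twice diastolic threshold. Intracellular microelectrodes (3 M KCl) recorded Vmax and APD95 simultaneously. After up to 1 h of stabilization, compounds were tested from 10^-8 to 10^-3 M with 30 min per concentration. One compound per fiber, with vehicle controls. For N ≥ 3, values are the mean with the range.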

The species entered for data set [5] is Canis familiaris. The experiment in a line: Maximum Percent change from control in the rate of rise of phase 0 of the action potential at 100 uM concentration on Canine Purkinje fibers. The data set is classed as […], Canis lupus familiaris, Purkinje fiber. As to conditions: dog, in vitro. An outline of the steps:
(§4)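 Isolated canine Purkinje fibers were superfused with physiological saline gassed with 95% O2/5% CO2 (pH 7.35–7.40) at 36 ± 0.5 °C. Paced at 1.0 Hz with 2-ms pulses at twice diastolic threshold. After up to 1 h stabilization, compounds were tested over 10^-8 to 10^-3 M, 30 min per concentration, one compound per fiber, with vehicle controls. Intracellular microelectrodes (3 M KCl) recorded Vmax and APD95; maximum percent change from control is reported with its concentration.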

The species named for data set [6] is Canis familiaris. The experiment in a line: Maximum percent change in functional refractory period (FRP) at 100 uM on Canine ventricular muscle fibre. Further details: species or system Canis lupus familiaris, Muscle tissue. The procedure, abridged: as §1
Data set [7] is filed under the species Canis familiaris. Put plainly: Percent change from control in conduction time (CT) at 10 uM concentration tested on Canine ventricular muscle fibre. It is filed as functional, Canis lupus familiaris, Muscle tissue. The procedure, abridged:
as §1

For data set [8], the species on record is Canis familiaris. Put plainly: Maximum percent change in conduction time (CT) at 1 uM concentration tested on Canine ventricular muscle fibre. The data set is classed as functional, Canis lupus familiaris, Muscle tissue. The procedure, abridged: as §1
For data set [9], the species on record is Canis familiaris. The experiment in a line: Maximum percent change in repolarization at 0.1 uM concentration on Canine Purkinje fibers. The data set is classed as functional, Canis lupus familiaris, Purkinje fiber. An outline of the steps:
as §4

The species entered for data set [10] is Canis familiaris. Put plainly: Percent change from control in the rate of rise of phase 0 of the action potential at 10 uM concentration on Canine Purkinje fibers. Further details: species or system Canis lupus familiaris, Purkinje fiber. Conditions: dog.
The species entered for data set [11] is Canis familiaris. The experiment in a line: Maximum Percent change from control in the rate of rise of phase 0 of the action potential at 1 uM concentration on Canine Purkinje fibers. Set-up: species or system Canis lupus familiaris, Purkinje fiber. The procedure, abridged:
as §4

The species named for data set [12] is Canis familiaris. The experiment in a line: Maximum percent change in repolarization at 100 uM concentration on Canine Purkinje fibers. It is filed as functional, Canis lupus familiaris, Purkinje fiber. The procedure, abridged: as §4
For data set [13], the species on record is Canis familiaris. The experiment in a line: Maximum Percent change from control in the rate of rise of phase 0 of the action potential at 30 uM concentration on Canine Purkinje fibers. Set-up: species or system Canis lupus familiaris, Purkinje fiber. Conditions: dog, in vitro. The procedure, abridged:
as §4

Data set [14] is filed under the species Canis familiaris. The experiment in a line: Maximum percent change in repolarization at 10 uM concentration on Canine Purkinje fibers. The data set is classed as functional, Canis lupus familiaris, Purkinje fiber. The procedure, abridged: as §4
The species entered for data set [15] is Canis familiaris. The experiment in a line: Maximum percent change in functional refractory period (FRP) at 10 uM on Canine ventricular muscle fibre. Further details: species or system Canis lupus familiaris, Muscle tissue. An outline of the steps: as §1
For data set [16], the species on record is Canis familiaris. The experiment in a line: Percent change from control in conduction time (CT) at 10 uM concentration tested on Canine ventricular muscle fibre.; value ranges from -11.0-0. It is filed as functional, Canis lupus familiaris, Muscle tissue. An outline of the steps:
as §1

The species entered for data set [17] is Canis familiaris. Put plainly: Percent change from control in the rate of rise of phase 0 of the action potential at 10 uM concentration on Canine Purkinje fibers.; value ranges from 0-2. Set-up: species or system Canis lupus familiaris, Purkinje fiber. Conditions: dog, in vitro.
Data set [18] is filed under the species Canis familiaris. Put plainly: Percent change in repolarization at 10 Purkinje fibers; value ranges from -3.0-7.0. It is filed as functional, Canis lupus familiaris, Purkinje fiber. The procedure, abridged: as §3
Data set [19] is filed under the species Canis familiaris. The experiment in a line: The maximum Percent change from control in the rate of rise of phase 0 of the action potential at 1 uM concentration on Canine Purkinje fibers. Set-up: species or system Canis lupus familiaris, Purkinje fiber. Conditions: dog. An outline of the steps:
as §3

The species entered for data set [20] is Canis familiaris. Put plainly: Maximum percent change in conduction time (CT) at 0.1 uM concentration tested on Canine ventricular muscle fibre. It is filed as functional, Canis lupus familiaris, Muscle tissue. An outline of the steps:
as §1

The species named for data set [21] is Canis familiaris. Put plainly: The maximum Percent change from control in the rate of rise of phase 0 of the action potential at 100 uM concentration on Canine Purkinje fibers. Set-up: species or system Canis lupus familiaris, Purkinje fiber. As to conditions: dog. The procedure, abridged: as §3
Data set [22] is filed under the species Canis familiaris. Put plainly: The maximum percent change in action potential (Vmax ) at concentration observed (0.1 uM ) was tested on Canine Purkinje fibers. As to conditions: dog, in vitro. Set-up: species or system Canis lupus familiaris, Purkinje fiber. The procedure, abridged:
as §3

The species entered for data set [23] is Canis familiaris. The experiment in a line: Percent change from control in the functional refractory period (FRP) at 10 uM conc. on Canine ventricular muscle fibre.; value ranges from 11-23. Set-up: species or system Canis lupus familiaris, Muscle tissue. The procedure, abridged: as §1
The species entered for data set [24] is Canis familiaris. The experiment in a line: Maximum percent change in repolarization at 100 uM concentration on Canine Purkinje fibers.; value ranges from 14-20. It is filed as functional, Canis lupus familiaris, Purkinje fiber. The procedure, abridged: as §4
Data set [25] can be described thus: Maximum Percent change from control in the rate of rise of phase 0 of the action potential at 30 uM concentration on Canine Purkinje fibers; CB is conduction block. It is filed as functional, tissue-based. As to conditions: Purkinje fiber. An outline of the steps:
as §4

The species entered for data set [26] is Canis familiaris. The experiment in a line: Percent change in repolarization at 10 Purkinje fibers.; value ranges from -23-17. It is filed as functional, Canis lupus familiaris, Purkinje fiber. The procedure, abridged:
as §3

The species entered for data set [27] is Canis familiaris. Put plainly: Maximum percent change in repolarization at 30 uM concentration on Canine Purkinje fibers. The data set is classed as functional, Canis lupus familiaris, Purkinje fiber. The procedure, abridged:
as §4

The species named for data set [28] is Cavia porcellus. The experiment in a line: Concentration of compound which gives a 20% decrease in contractile force was tested on papillary muscle of guinea pig, activity was expressed as EC-20. The data set is classed as functional. Conditions: Muscle tissue. The procedure, abridged: as §2
For data set [29], the species on record is Canis familiaris. Put plainly: Maximum Percent change from control in the rate of rise of phase 0 of the action potential at 10 uM concentration on Canine Purkinje fibers. It is filed as functional, Canis lupus familiaris, Purkinje fiber. As to conditions: dog, in vitro. The procedure, abridged:
as §4

Data set [30] is filed under the species Canis familiaris. Put plainly: Maximum percent change in functional refractory period(FRP) of compound (30 uM) was tested on Canine ventricular muscle fibre. Further details: species or system Canis lupus familiaris, Muscle tissue. An outline of the steps: as §1
The species entered for data set [31] is Canis familiaris. Put plainly: Percent change in repolarization at 10 Purkinje fibers. It is filed as functional, Canis lupus familiaris, Purkinje fiber. The procedure, abridged:
as §3

The species entered for data set [32] is Canis familiaris. Put plainly: Percent change from control in conduction time (CT) at 10 uM concentration tested on Canine ventricular muscle fibre.; M is minimal(<10% change in CT). The data set is classed as functional. Conditions: Canis lupus familiaris, Muscle tissue. The procedure, abridged: as §1
The species named for data set [33] is Canis familiaris. Put plainly: Maximum percent change in conduction time (CT) at 10 uM concentration tested on Canine ventricular muscle fibre. It is filed as functional, Canis lupus familiaris, Muscle tissue. The procedure, abridged: as §1

Each structure is given as a SMILES string.

The results in this text go back to ChEMBL document CHEMBL1124429, “Heterocyclic analogues of benzamide antiarrhythmic agents” (J Med Chem, 1989).

The term EC20 denotes the concentration needed for an effect of 20%. As to `CCN(CC)CCNC(=O)c1c(O)cc(C)nc1C`, the FRP in the data set filed under Canis familiaris [1] is on record as 21%; in the data set listed under Canis familiaris [6], 26%. In the data set filed under Cavia porcellus [2], the EC20 entry is reported as “Not reached”. The CT in the data set listed under Canis familiaris [3] is given as -16%; in the data set listed under Canis familiaris [7] it was -5%; in the data set filed under Canis familiaris [8], -5%. Besides, the APD95 in the data set listed under Canis familiaris [4] was 3%; in the data set filed under Canis familiaris [9] it was 5%; in the data set listed under Canis familiaris [12], 4%; in the data set filed under Canis familiaris [14], 4%. The Vmax in the data set filed under Canis familiaris [5] is -7%; in the data set filed under Canis familiaris [10] (in vitro), 0.3%; in the data set filed under Canis familiaris [11], -5%; in the data set filed under Canis familiaris [13], -12%.
For the compound `CCN(CC)CCNC(=O)c1ccc(NC(C)=O)cc1` [ACECAINIDE], the FRP in the data set filed under Canis familiaris [15] worked out at 23%; in the data set filed under Canis familiaris [6], 31%; in the data set listed under Canis familiaris [23] it was 16.8%. Besides, the CT in the data set filed under Canis familiaris [3] is 6%; in the data set listed under Canis familiaris [16], -9.7%; in the data set filed under Canis familiaris [8], -9%; in the data set listed under Canis familiaris [20] it was -11%. In addition, the Vmax in the data set filed under Canis familiaris [17] is 1%; in the data set listed under Canis familiaris [19], 2%; in the data set listed under Canis familiaris [21] it was 5%; in the data set filed under Canis familiaris [22], 6%. In addition, the APD95 came to 3% in the data set filed under Canis familiaris [18] and 16.3% in the data set filed under Canis familiaris [24].
Turning to `CCN(CC)CCNC(=O)c1cc2cccc(OCc3ccccc3)c2[nH]1`, the FRP is 2% in the data set filed under Canis familiaris [1] and 10% in the data set filed under Canis familiaris [6]. The Vmax result in data set [25] is “Conduction block”; in the data set filed under Canis familiaris [10] (in vitro) it was -37.7%; in the data set filed under Canis familiaris [13], -66%; in the data set filed under Canis familiaris [29], -30%. Also, the values for the CT in the data set listed under Canis familiaris [3] and in the data set filed under Canis familiaris [7] were 4% and -13%, respectively. Also, the APD95 in the data set listed under Canis familiaris [26] is listed as -7%; in the data set listed under Canis familiaris [27], -25%; in the data set filed under Canis familiaris [14], 17%. The same compound registered an EC20 in the data set listed under Cavia porcellus [28] of 6 µM.
`CCN(CC)CCNC(=O)c1c(C)[nH]c(C)c1C`: the FRP in the data set filed under Canis familiaris [1] amounted to 1%; in the data set listed under Canis familiaris [30] it was 6%. Further, the APD95 in the data set filed under Canis familiaris [31] is 2%; in the data set listed under Canis familiaris [12], -5%. Moreover, the Vmax in the data set filed under Canis familiaris [5] was -45%; in the data set listed under Canis familiaris [10] (in vivo) it was -18%. For the same compound, the CT entry in the data set listed under Canis familiaris [32] is recorded as “Minimal”; in the data set filed under Canis familiaris [33], -8%. For the same compound, the EC20 in the data set filed under Cavia porcellus [28] was found to be 30 µM.
